A short description of series [1]: Dark toxicity in human HeLa cells assessed as reduction in cell viability. The format is cell-based. An outline of the steps: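 HeLa cells were grown in DMEM/F12 with 10% FBS, without antibiotics, at 37 °C and 5% CO2, and exposed to compound without irradiation. Live cells were counted by fluorometric microculture cytotoxicity assay (FMCA), with 10 independent microcultures per concentration. Outliers were screened by Grubbs criterion, and IC50 was derived from concentration versus survival index (±SE).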

The nature of series [2]: Aqueous solubility of the compound by UV spectroscopy. The format is physicochemical. The following applies: buffer.
Another series relates to HeLa. The series can be described thus: Phototoxicity in human HeLa cells assessed as reduction in cell viability in presence of irradiation with LED light at 12 J/cm2. The series is classed as functional, cell-based. The following applies: light or radiation study. An outline of the steps:
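HeLa cells were cultured in DMEM/F12 with 10% FBS, antibiotic-free, at 37 °C and 5% CO2. Compound-treated cells were irradiated with a 660 nm LED at 12 J/cm2. Viable cells were quantified by FMCA using 10 independent microcultures per concentration. Grubbs criterion removed artifacts before IC50 was calculated from concentration versus survival index (±SE).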

Series [3] in a line: Drug penetration in human HeLa cells at 10 uM measured after 40 mins by fluorescence microscopy. The series is classed as ADME, cell-based. In a few lines:
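HeLa cells were incubated for 40 min with compound at 10 μM, alongside untreated cells. Uptake was judged by intracellular red fluorescence under fluorescence microscopy, paired with light micrographs of the same fields.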

The nature of series [4]: Potency index, ratio of IC50 for dark toxicity in human HeLa cells to IC50 for phototoxicity in human HeLa cells in presence of irradiation with LED light at 12 J/cm2. The format is cell-based. The conditions noted are these: read-out: Ratio IC50. An outline of the steps:
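The index is dark IC50 divided by photoinduced IC50 in HeLa cells. Both IC50 values come from FMCA viability readings (10 microcultures per concentration, Grubbs outlier check, fit of concentration versus survival index). The phototoxicity arm used 660 nm LED irradiation at 12 J/cm2.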

SMILES strings stand for the structures.

A word on the IC50: it is the concentration needed to halve the response being measured. As for `C=Cc1c(C)c2cc3nc(c(CC(=O)OC)c4[nH]c(cc5nc(cc1[nH]2)C(C)=C5CC)c(C)c4C(=O)NCCN(C[C@H]1OC(O)[C@H](O)[C@@H](O)[C@H]1O)C[C@H]1OC(O)[C@H](O)[C@@H](O)[C@H]1O)[C@@H](CCC(=O)NCCN(C[C@H]1OC(O)[C@H](O)[C@@H](O)[C@H]1O)C[C@H]1OC(O)[C@H](O)[C@@H](O)[C@H]1O)[C@@H]3C` (some centres undefined), the values for the IC50 (in series [1]; with HeLa) were 59.6 µM and 1.57 µM, respectively. For the same molecule, the solubility entry in series [2] is “Soluble”. Further, the Drug uptake result in series [3] is listed as “Active”. For the same molecule, the selectivity ratio in series [4] stood at 38.
Take `C=Cc1c(C)c2cc3nc(c(CC(=O)OC)c4[nH]c(cc5nc(cc1[nH]2)C(C)=C5CC)c(C)c4C(=O)NCCN(C[C@H]1OC(O)[C@H](O)[C@@H](O)[C@H]1O)C[C@H]1OC(O)[C@H](O)[C@@H](O)[C@H]1O)[C@@H](CCC(=O)OC)[C@@H]3C` (some centres undefined): the results for the IC50 (in series [1]; with HeLa) were 6.1 µM and 1.11 µM, respectively. In addition, in series [2], the solubility result is recorded as “Soluble”. The Drug uptake entry in series [3] is on record as “Active”.
For `C=Cc1c(C)c2cc3nc(c(CC(=O)OC)c4[nH]c(cc5nc(cc1[nH]2)C(C)=C5CC)c(C)c4C(=O)NCCN(C[C@H]1OC(O)[C@H](O)[C@@H](O)[C@H]1O)C[C@H]1OC(O)[C@H](O)[C@@H](O)[C@H]1O)[C@@H](CCC(=O)O)[C@@H]3C` (some centres undefined), the IC50 in series [1] is 39 µM; in the series on HeLa, 1.24 µM. Also, the solubility entry in series [2] is recorded as “Soluble”. In series [3], the Drug uptake result is recorded as “Active”. The selectivity ratio in series [4] is 31.
